Reference: ChEMBL document CHEMBL5390224, “Design, synthesis, and biological evaluation of a novel series of 1,2,4-oxadiazole inhibitors of SLACK potassium channels: Identification of in vitro tool VU0935685” (Bioorg Med Chem, 2023)
Activity calls are given as the source filed them. The rule behind the calls is not given here.

Legend:
HEK293 [1] = experiment: Activation of wild-type human SLACK expressed in HEK293 cells assessed as efficacy at 30 uM by thallium flux assay relative to control; assay type: cell-based
[2] = Activation of wild-type human SLACK expressed in HEK293 cells by thallium flux assay; assay type: cell-based
Outline: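 Stable monoclonal HEK293 line with WT SLACK, dye-loaded 1 h at room temperature (Thallo-AM, probenecid, masking dye, Pluronic), pH 7.3 buffer. Compound added 120 s before Tl2SO4 stimulus (2.5 mM), kinetic fluorescence imaging 120 s. Concentrations 1.5 nM–30 μM, half-log steps, ≥3 replicate wells per series.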

[3] = Inhibition of wild-type human SLACK expressed in HEK293 cells by thallium flux assay; assay type: cell-based
Outline: (§1)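 Stable monoclonal HEK293 lines (WT or A934T SLACK) plated 20,000 cells/well; loaded 1 h at room temperature with Thallo-AM dye, 1.25 mM probenecid, masking dye, 0.3% Pluronic F-127 in buffer with 2.7 mM RbCl, pH 7.3. Compound preincubated 120 s, then Tl2SO4 stimulus (2.5 mM); fluorescence read 120 s. Concentration–response 1.5 nM–30 μM in half-log steps, ≥3 replicate wells.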

[4] = Inhibition of wild-type human SLACK expressed in CHO cells by whole cell voltage clamp electrophysiology assay; assay type: cell-based; settings: Cricetulus griseus
Outline: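 Automated whole-cell patch clamp at room temperature. External (mM): NaCl 105, KCl 4, MgCl2 1, CaCl2 5, HEPES 10, NMDG-Cl 40, pH 7.4. Internal: NaCl 70, KF 70, KCl 10, EGTA 5, HEPES 5, pH 7.2. Concentrations 0.125–30 μM in half-log steps, ≥3 cells per series.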

[5] = Inhibition of human SLACK A934T mutant expressed in HEK293 cells by thallium flux assay; assay type: cell-based; outline: as §1
[6] = biological target: T1, Potassium channel subfamily T member 2 (Homo sapiens, UniProt Q6UVM3); experiment: Inhibition of SLICK (unknown origin) expressed in HEK293 cells by thallium flux assay; assay type: cell-based
T1 sequence (Q6UVM3 whole entry): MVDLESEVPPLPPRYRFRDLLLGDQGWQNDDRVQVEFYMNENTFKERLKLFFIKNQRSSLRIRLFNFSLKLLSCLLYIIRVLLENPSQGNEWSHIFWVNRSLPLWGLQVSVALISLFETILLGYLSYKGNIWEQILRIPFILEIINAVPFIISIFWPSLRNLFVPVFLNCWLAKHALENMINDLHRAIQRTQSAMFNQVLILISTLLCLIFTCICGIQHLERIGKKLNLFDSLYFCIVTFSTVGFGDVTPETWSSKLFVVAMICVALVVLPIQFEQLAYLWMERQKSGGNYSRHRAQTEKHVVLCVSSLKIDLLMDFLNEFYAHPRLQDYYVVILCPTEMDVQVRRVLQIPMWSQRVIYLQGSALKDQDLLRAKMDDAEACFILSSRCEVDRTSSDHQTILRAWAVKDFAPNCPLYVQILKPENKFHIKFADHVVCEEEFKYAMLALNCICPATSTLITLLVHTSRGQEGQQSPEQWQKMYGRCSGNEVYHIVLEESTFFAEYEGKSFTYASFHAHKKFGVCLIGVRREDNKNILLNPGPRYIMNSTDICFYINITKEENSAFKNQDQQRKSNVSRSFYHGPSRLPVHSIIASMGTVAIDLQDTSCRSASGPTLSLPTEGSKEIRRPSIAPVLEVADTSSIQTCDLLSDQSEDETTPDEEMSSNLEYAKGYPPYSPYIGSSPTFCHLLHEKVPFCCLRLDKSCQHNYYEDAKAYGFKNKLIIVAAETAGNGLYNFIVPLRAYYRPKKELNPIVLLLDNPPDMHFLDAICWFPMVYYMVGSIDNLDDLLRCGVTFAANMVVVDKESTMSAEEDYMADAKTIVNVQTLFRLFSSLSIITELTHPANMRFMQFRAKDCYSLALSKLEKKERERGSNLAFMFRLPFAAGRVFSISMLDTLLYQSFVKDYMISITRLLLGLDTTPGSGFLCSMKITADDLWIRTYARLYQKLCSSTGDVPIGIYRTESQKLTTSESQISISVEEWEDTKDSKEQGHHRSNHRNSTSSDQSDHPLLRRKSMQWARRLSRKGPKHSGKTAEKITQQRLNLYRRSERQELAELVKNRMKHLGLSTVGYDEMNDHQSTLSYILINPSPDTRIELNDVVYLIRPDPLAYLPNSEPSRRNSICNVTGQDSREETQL

[7] = Plasma protein binding in mouse assessed as unbound fraction by equilibrium dialysis method; assay type: ADME, cell-free
Outline: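 Equilibrium dialysis, 12–14 K MWCO cellulose membrane: plasma spiked to 5 μM final versus 25 mM phosphate buffer pH 7.4, 6 h at 37 °C, shaking 200 rpm. Both sides matrix-matched, acetonitrile extraction with internal standard, LC/MS/MS quantitation. Triplicate.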

[8] = Metabolic stability in mouse liver microsomes assessed as compound remaining measured after 10 min in presence of NADPH; assay type: ADME, Microsome
Outline: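 Mouse liver microsomes (0.5 mg/mL) with compound (5 μM) preincubated 5 min at 37 °C in 100 mM potassium phosphate, pH 7.4. Reaction started with NADPH (1 mM) plus MgCl2 (3 mM). Samples at 0 and 10 min quenched in cold acetonitrile with internal standard; percent remaining by LC/MS/MS.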

CHO = experiment: Inhibition of wild-type human SLACK expressed in CHO cells assessed as efficacy at 30 uM by whole cell voltage clamp electrophysiology assay; assay type: cell-based; settings: Cricetulus griseus
HEK293 [9] = experiment: Inhibition of human SLACK A934T mutant expressed in HEK293 cells assessed as efficacy at 30 uM by thallium flux assay relative to control; assay type: cell-based; outline: as §1
[10] = biological target: T2, Potassium channel subfamily T member 2 (Homo sapiens) (UniProt Q6UVM3); experiment: Inhibition of SLICK (unknown origin) expressed in HEK293 cells assessed as efficacy at 30 uM by thallium flux assay relative to control; assay type: cell-based
T2 sequence (whole entry): T1 sequence (Q6UVM3 whole entry)

[11] = biological target: Calcium-activated potassium channel subunit alpha-1 (Homo sapiens) (UniProt Q12791); experiment: Inhibition of Maxi-K (unknown origin) expressed in HEK293 cells by thallium flux assay; assay type: cell-based
[12] = biological target: Calcium-activated potassium channel subunit alpha-1 (Homo sapiens) (UniProt Q12791); experiment: Inhibition of Maxi-K (unknown origin) expressed in HEK293 cells assessed as efficacy at 30 uM by thallium flux assay relative to control; assay type: cell-based
HEK293 [13] = experiment: Inhibition of wild-type human SLACK expressed in HEK293 cells assessed as efficacy at 30 uM by thallium flux assay relative to control; assay type: cell-based; outline: as §1
[14] = Efflux ratio of permeability in MDCK-MDR1 cells assessed as P-glycoprotein mediated efflux; assay type: ADME, cell-based, Canis lupus familiaris; settings: dog
[15] = Apparent permeability in MDCK-MDR1 cells by bidirectional permeability assay; assay type: ADME, cell-based, Canis lupus familiaris; settings: dog
[16] = biological target: Voltage-gated inwardly rectifying potassium channel KCNH2 (Homo sapiens, UniProt Q12809); experiment: Inhibition of human ERG expressed in HEK293 cells at 10 uM by thallium flux assay; assay type: toxicity, cell-based; settings: hek293, 10 µM
Voltage-gated inwardly rectifying potassium channel KCNH2, sequence (Q12809 whole entry): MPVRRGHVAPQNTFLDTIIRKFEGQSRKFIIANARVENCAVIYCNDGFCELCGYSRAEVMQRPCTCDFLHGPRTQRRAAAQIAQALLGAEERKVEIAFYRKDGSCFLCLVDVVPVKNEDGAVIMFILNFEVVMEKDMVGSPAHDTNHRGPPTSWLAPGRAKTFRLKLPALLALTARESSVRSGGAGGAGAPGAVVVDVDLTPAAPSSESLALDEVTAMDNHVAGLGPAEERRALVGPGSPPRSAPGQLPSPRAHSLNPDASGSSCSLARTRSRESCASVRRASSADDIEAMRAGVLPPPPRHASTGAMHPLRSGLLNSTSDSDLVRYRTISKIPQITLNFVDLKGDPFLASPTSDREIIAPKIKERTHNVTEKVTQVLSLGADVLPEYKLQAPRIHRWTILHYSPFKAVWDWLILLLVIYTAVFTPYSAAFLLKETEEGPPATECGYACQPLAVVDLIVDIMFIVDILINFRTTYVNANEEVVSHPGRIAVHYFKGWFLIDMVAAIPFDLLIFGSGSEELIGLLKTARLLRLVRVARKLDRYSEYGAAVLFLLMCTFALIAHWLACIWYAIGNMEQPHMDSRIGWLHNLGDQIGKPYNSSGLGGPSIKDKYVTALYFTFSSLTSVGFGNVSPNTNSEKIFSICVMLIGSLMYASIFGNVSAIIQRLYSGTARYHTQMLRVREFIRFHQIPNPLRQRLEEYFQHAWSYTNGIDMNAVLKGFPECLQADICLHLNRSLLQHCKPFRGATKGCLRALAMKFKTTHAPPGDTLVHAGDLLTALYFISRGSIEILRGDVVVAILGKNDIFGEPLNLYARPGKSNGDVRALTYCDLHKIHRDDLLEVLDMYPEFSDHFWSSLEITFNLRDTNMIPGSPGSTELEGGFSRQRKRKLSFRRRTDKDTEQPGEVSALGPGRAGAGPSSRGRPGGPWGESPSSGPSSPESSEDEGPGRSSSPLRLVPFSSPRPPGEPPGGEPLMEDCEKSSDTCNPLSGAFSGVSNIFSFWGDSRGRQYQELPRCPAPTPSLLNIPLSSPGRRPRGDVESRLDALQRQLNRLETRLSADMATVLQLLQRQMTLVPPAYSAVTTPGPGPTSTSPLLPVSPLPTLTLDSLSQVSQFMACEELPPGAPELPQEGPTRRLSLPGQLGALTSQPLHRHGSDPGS

Calcium-activated potassium channel subunit alpha-1 (Homo sapiens), sequence (Q12791 whole entry): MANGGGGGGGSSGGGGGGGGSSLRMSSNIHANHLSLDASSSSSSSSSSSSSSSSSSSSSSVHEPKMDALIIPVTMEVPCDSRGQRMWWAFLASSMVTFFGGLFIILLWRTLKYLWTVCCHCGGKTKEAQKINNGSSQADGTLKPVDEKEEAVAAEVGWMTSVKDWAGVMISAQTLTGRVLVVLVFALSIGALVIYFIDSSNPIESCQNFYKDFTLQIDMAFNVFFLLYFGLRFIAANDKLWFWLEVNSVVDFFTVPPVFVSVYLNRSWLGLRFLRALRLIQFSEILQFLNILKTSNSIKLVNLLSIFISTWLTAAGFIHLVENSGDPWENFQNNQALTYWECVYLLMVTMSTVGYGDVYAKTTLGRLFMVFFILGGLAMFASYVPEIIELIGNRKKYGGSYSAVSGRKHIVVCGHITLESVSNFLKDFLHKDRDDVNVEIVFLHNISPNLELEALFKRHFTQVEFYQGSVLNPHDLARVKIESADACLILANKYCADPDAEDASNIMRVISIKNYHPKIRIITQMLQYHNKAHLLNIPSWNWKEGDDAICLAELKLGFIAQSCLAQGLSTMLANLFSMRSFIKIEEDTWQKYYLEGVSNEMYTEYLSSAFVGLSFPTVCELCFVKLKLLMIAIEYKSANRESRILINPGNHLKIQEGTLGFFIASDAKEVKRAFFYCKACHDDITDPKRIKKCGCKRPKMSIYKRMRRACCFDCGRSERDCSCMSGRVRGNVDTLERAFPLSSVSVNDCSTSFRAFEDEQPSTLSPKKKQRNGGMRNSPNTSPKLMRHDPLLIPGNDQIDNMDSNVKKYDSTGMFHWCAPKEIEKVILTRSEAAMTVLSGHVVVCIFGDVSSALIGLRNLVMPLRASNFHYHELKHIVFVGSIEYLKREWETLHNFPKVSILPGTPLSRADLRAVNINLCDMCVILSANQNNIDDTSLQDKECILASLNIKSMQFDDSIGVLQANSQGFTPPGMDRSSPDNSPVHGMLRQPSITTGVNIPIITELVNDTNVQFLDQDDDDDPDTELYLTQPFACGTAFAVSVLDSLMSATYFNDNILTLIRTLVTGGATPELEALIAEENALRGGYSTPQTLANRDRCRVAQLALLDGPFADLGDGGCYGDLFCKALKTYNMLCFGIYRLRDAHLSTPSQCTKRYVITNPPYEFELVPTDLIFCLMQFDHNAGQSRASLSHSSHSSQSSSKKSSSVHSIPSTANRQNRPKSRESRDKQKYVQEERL

IC50 [4] [nM] | IC50 [5] [nM] | IC50 [6] [nM] | Fu [7] | Activity [8] [%] | Efficacy [10] [%] | inhibition [11] | Efficacy [12] | Compound | Efficacy (CHO) [%] | Efficacy (HEK293 [9]) [%] | Efficacy (HEK293 [13]) [%] | further results
 |  |  |  |  |  |  |  | COc1ccc(S(=O)(=O)N2CC(c3nc(-c4ccsc4)no3)C2)cc1 |  |  |  | Efficacy (HEK293 [1]; filed as activator): 51%; EC50 [2]: 3200 nM
1040 | 2300 | > 10000 | 0.012 | 63 |  |  |  | [2H]C([2H])([2H])C([2H])([2H])Oc1ccccc1S(=O)(=O)N1CC(c2nc(-c3ccc(F)cc3)no2)C1 |  |  |  | IC50 [3]: 5400 nM
1090 | 1100 | > 10000 | < 0.01 | < 10 | 47 | inactive | inactive | CC(C)Oc1ccccc1S(=O)(=O)N1CC(c2nc(-c3ccsc3)no2)C1 | 101 | 109 | 103 | 
1000 | 1000 | 2300 | 0.012 | 58 | 50 | inactive | inactive | CCOc1ccccc1S(=O)(=O)N1CC(c2nc(-c3ccc(F)cc3)no2)C1 | 101 | 110 | 105 | IC50 [3]: 3200 nM; Efficacy (CHO; tested as the 2H-labelled form): 101%; Efficacy (HEK293 [9]; tested as the 2H-labelled form): 83%; Efficacy ([10]; tested as the 2H-labelled form): 55%; inhibition ([11]; tested as the 2H-labelled form): inactive; Efficacy ([12]; tested as the 2H-labelled form): inactive; Efficacy (HEK293 [13]; tested as the 2H-labelled form): 100%
 |  |  |  |  |  |  |  | CCOc1ccccc1S(=O)(=O)N1CC(c2nc(-c3ccc(OC)cc3)no2)C1 |  |  |  | Efficacy (HEK293 [1]): 21%; EC50 [2]: 7100 nM
1760 | 4300 | > 10000 | < 0.01 | 21 | 35 | inactive | inactive | CCOc1ccccc1S(=O)(=O)N1CCC(c2nc(-c3ccc(F)cc3)no2)CC1 | 100 | 129 | 105 | 
1760 | 2500 | > 10000 | 0.012 | 57 | 27 | inactive | inactive | O=S(=O)(c1ccccc1OCC(F)(F)F)N1CC(c2nc(-c3ccc(F)cc3)no2)C1 | 100 | 72 | 91 | 
700 | 970 | > 10000 | 0.024 | < 10 | 65 | inactive | inactive | CCOc1ccccc1S(=O)(=O)N1CC(c2nc(-c3ccc(F)s3)no2)C1 | 100 | 103 | 105 | 
 |  |  |  |  |  |  |  | Cc1ccccc1S(=O)(=O)N1CC(c2nc(-c3ccsc3)no2)C1 |  |  |  | Efficacy (HEK293 [1]; filed as activator): 44%; EC50 [2]: 6100 nM
1580 | 1500 | 5900 | 0.014 | 71 | 56 | inactive | inactive | O=S(=O)(c1cccc2cccnc12)N1CC(c2nc(-c3ccc(F)cc3)no2)C1 | 100 | 112 | 98 | 
 |  |  |  |  |  |  |  | COc1ccccc1S(=O)(=O)N1CC(c2nc(-c3ccsc3)no2)C1 |  |  |  | Efficacy (HEK293 [1]): 29%; EC50 [2]: 8100 nM
1630 | 2600 | > 10000 | < 0.01 | 19 | 55 | inactive | inactive | O=S(=O)(c1cccc2c1OCCC2)N1CC(c2nc(-c3ccc(F)cc3)no2)C1 | 100 | 104 | 93 | 
640 | 820 | > 10000 | 0.022 | < 10 | 55 | inactive | inactive | CCOc1ccccc1S(=O)(=O)N1CC(c2nc(-c3ccsc3)no2)C1 | 100 | 72 | 102 | Ratio [14]: 0.65; Papp [15]: 31.1 10^-6 cm/s
430 | 2000 | > 10000 | 0.014 | 59 | 44 | inactive | inactive | CCOc1ccccc1S(=O)(=O)N1CC(c2nc(-c3ccc(F)cc3Cl)no2)C1 | 100 | 95 | 95 | IC50 [3]: 2100 nM

Compound | IC50 [4] [nM] | IC50 [5] [nM] | IC50 [6] [nM] | Fu [7] | Activity [8] [%] | Efficacy [10] [%] | inhibition [11] | Efficacy [12] | Efficacy (CHO) [%] | Efficacy (HEK293 [9]) [%] | Efficacy (HEK293 [13]) [%] | further results
Cc1ccc2cccc(S(=O)(=O)N3CC(c4nc(-c5ccc(F)cc5)no4)C3)c2n1 | 320 | 670 | > 10000 | < 0.01 | 26 | 76 | inactive | inactive | 100 | 72 | 99 | inhibition (INH) [16]: Not Active
